HEK293 NFkB inh: inhibitors of PMA/ionomycin-induced NF-kB reporter, primary screen, antigen receptor NF-kB inhibitor project, cell-based, HEK-293 luciferase reporter, luminescence. HEK-293 NF-kB luciferase reporter. inhibition, % at 3 µM. 62,000 tested, 0.21% active. AID 465, 2006;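 active = inhibition above the mean of all tested compounds plus 3 SD, cut at about 40% in these data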
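Reagent: PMA plus ionomycin mix as NF-kB-activating stimulus. Assay system: NF-kB luciferase reporter HEK-293 cells. Technique: luminescence from luciferase substrate reagent. Incubation: 1 h compound pre-incubation, 16 h PMA/ionomycin at 37 °C. Benchmarks: DMSO only as uninhibited control, 10 µM reference inhibitor as full inhibition. Repeats: tested once.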
M1 agonist: M1 muscarinic receptor agonists, primary screen, CHO-M1 cells, Fluo-4 calcium, agonist mode; Muscarinic acetylcholine receptor M1; Fluo-4 calcium fluorescence; stronger effect = higher value; B-score at 10 µM; 64,000 tested, 3% active; AID 626, 2007;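 active = fluorescence rise, raw or as B-score row- and column-corrected plate score, outside the 99.7% band of its plate's samples, either direction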
Jurkat tox 60K: cytotoxicity toward Jurkat T cells, primary screen, cytotoxicity control, cell-based, Jurkat E6.1, 60K MLSMR library; Jurkat E6.1 viability, ATP luminescence, 48 h; inhibition, % at 4 µM; 56,000 tested, 1.2% active;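 active = inhibition above the mean inhibition of all tested compounds plus 3 SD, cut at about 28% in these data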
D1 allo mod: D1 CRE-luciferase signal change, two-sided – cell-based, HEK293 D1, dopamine EC30, D1 allosteric modulator project, primary screen; D(1A) dopamine receptor (Homo sapiens), P21728; dopamine EC30 potentiation; actives deviate in either direction; B-score at 10 µM; 58,000 tested, 5.9% active; AID 641, 2007;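 active = luminescence count or its row- and column-corrected plate score outside the 99.7% band of the plate's sample wells, on either side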
Target sequence (P21728 whole entry, looked up): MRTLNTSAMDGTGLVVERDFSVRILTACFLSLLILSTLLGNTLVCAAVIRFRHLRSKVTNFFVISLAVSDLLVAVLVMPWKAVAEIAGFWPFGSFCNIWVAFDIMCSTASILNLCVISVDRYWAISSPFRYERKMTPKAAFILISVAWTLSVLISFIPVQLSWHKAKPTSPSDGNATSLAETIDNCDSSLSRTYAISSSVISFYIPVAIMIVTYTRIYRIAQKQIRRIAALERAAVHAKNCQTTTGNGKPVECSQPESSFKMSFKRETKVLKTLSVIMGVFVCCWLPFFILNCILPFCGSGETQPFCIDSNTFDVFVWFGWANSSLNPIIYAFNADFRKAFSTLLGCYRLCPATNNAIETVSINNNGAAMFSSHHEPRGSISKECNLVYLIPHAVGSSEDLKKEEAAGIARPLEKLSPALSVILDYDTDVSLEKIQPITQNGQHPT
M1 antag: antagonists of rat M1 muscarinic receptor | 64,000 tested, 3.4% active | CHO-M1 cells, Fluo-4 calcium, ACh EC80 antagonist mode; stronger effect = lower value | B-score at 10 µM | AID 628, 2007;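 active = calcium fluorescence response, raw or row-and-column corrected B-score, differing from the plate sample mean either way at a set confidence level, mostly lower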
mHtt clearance: clearance of mutant huntingtin inclusions, primary screen, imaging, HeLa Exon1htt(103Q)mCFP, confocal imaging | aggregate imaging; zero = plate's median compound well | inhibition, % at 1.5 µM | 47,000 tested, 0.42% active;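 active = inhibition of aggregate fluorescence above about 70%, also judged a hit by eye on the cell image, limit read from the data, passing the limit was not always enough; inconclusive = no rule stated for this call; inactive = not judged a hit on image review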;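 also: cells exposed to compound for three days before fixation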
Hits are given with their value; - = inactive; ? = inconclusive; . = not tested or not shown. Sampled rows, rich in hits. Any-hit rate of the full collection: about 9.5%.

SMILES	HEK293 NFkB inh	M1 agonist	Jurkat tox 60K	D1 allo mod	M1 antag	mHtt clearance
O=C(CCCN1CCOCC1)c1ccc2c(c1)OCCO2	-	-	-	-	-	-
Cc1cccnc1NC(=O)Nc1ccc(F)cc1	-	-	-	-2.45	-	-
CCOC(=O)N1CCC(N2C(=O)c3ccccc3C2Nc2ccc3c(c2)OCCO3)CC1 (centres undefined)	-	-	-	-3.1	-	-
Cc1nc2c(-c3ccc(F)cc3)c(C)nn2c(C)c1CCC(=O)NC(C)CCc1ccco1 (centres undefined)	-	-	-	-3.3	-	-
CCOCC(=O)Nc1ccccc1C(=O)OCC	-	-	-	-	-	.
COCCOC(=O)c1c(C)oc2ccc(OC(=O)c3ccc4c(c3)OCO4)cc12	-	-	-	-	-	.
Cn1c(=O)n(CC(=O)N2CCOCC2)c2ccccc21	-	-	-	-	-	-
Cc1ccc(C2CC2C(=O)NNC(=S)Nc2ccc(Cl)cc2)cc1 (centres undefined)	.	.	.	.	.	-
Cc1ccc(-c2nc3cc(NC(=O)C(C)C)ccc3o2)cc1	-	-	-	-2.42	-	-
CCC(=O)Nc1ccc2oc(-c3cccc(C)c3)nc2c1	-	-	-	-3.45	-	-
COc1ccccc1-n1cnc(N)c1C(C)=O	-	-	-	-	-	.
CCc1nnc(NC(=O)Cn2nnc(-c3ccccc3F)n2)s1	-	-	-	-	-	.
COc1cccc(N=Cc2ccc(O)cc2O)c1	-	2.2	-	.	-	.
O=C(c1ccco1)N1CCN(C(=O)N2c3ccccc3Sc3ccccc32)CC1	-	-	98.5	-	-	-
CCCn1c(=O)c(C(=O)Nc2c(C)n(C)n(-c3ccccc3)c2=O)c(O)c2ccccc21	-	-	-	-	-11.2	.
Cc1ccc(C(=O)Nc2cccc(C(=O)NCc3ccccc3)c2)o1	-	3.06	-	-	-	.
Cn1c(=O)oc2cc(S(=O)(=O)N3CCCc4ccccc43)ccc21	-	-	91	.	-	.
Cc1nc2cc(-c3ccc(Cl)cc3)nn2c(C)c1CCC(=O)NCc1ccco1	.	.	.	.	.	-
CCCC(=O)Nc1cc(-c2cn3cccnc3n2)ccc1OC	-	-	.	-3.44	-	.
COc1ccccc1-c1cc(C(=O)NC(C)C)no1	-	-	-	-3.18	-	-
Clc1ccc(-c2nnc(N3CCCC3)nn2)cc1	-	-	.	-2.5	-	-
Cc1ccc2oc(-c3cccc(NC(=O)Cc4cccs4)c3)nc2c1	.	.	.	.	.	-
COc1ccccc1-c1cc(C(=O)NC(C)c2ccccc2)no1 (centres undefined)	-	-	-	-	-	-
Cc1cccc(OCC(=O)Nc2cc(C)ccc2O)c1	-	-	55.2	.	-	84.8
OC(c1ccccc1)(c1ccc(F)cc1)C(c1ccccc1)N1CCOCC1 (centres undefined)	.	.	.	.	.	-
SMILES	HEK293 NFkB inh	M1 agonist	Jurkat tox 60K	D1 allo mod	M1 antag	mHtt clearance
COCC(=O)Nc1ccccc1NC(C)=O	-	-	-	-	-	-
CCOC(=O)N1CCN(S(=O)(=O)c2cc(Cl)ccc2Cl)CC1	-	-	.	-	0.95	.
COc1ccccc1NC(=O)c1nc[nH]c1C(=O)Nc1ccccc1OC	-	-	-	-	-	.
Cc1ccc(NC(=O)Cn2nnc(C(=O)NCc3ccco3)c2N)cc1	.	.	.	.	.	71
CCOC(=O)c1c(NC(=O)Cn2nnc(-c3ccc(Cl)cc3)n2)sc(CC)c1C	.	.	.	.	.	-
Cc1cc(=O)oc(C)c1C(=O)N1CCN(C(c2ccccc2)c2ccccc2)CC1	-	-	-	-	-	.
CC(=O)O[C@H]1C[C@@H]2CC[C@@H]3[C@H](CC[C@@]4(C)[C@H]3C[C@H]([N+]3(C)CCCCC3)[C@@H]4OC(C)=O)[C@@]2(C)C[C@@H]1[N+]1(C)CCCCC1	.	-	.	16.6	-	.
CC(C)CC(=O)Nc1ccc2oc(-c3ccncc3)nc2c1	-	-	-	-	-	.
CCOC(=O)c1ccc(-c2c(C(=O)OCC)oc3cc(O)c(CC)cc3c2=O)o1	-	-	-	-	-	-
Cc1cccc(CSC2=NCCN2C(=O)c2ccc(Br)o2)c1	-	-	-	-	-	-
Cc1ccc2c(c1)C(N1CCCC1=O)CC(c1ccco1)N2 (centres undefined)	-	2.61	-	-4.36	-	-
O=C1c2ccccc2C(=O)C1c1nccc2ccccc12	-	-	-	-6.82	-	.
Cn1c(=O)oc2cc(S(=O)(=O)NCCN3CCN(c4ccccc4F)CC3)ccc21	-	-	-	-5.9	-	-
Cc1ccc(-n2c(SCc3ccc(C#N)cc3)nnc2-c2ccccn2)cc1	-	-	-	-4	-	.
O=C(Nc1ccc(-c2nc3ccccc3[nH]2)cc1)C1CCCO1 (centres undefined)	-	-	-	-4.95	-	-
O=C1c2ccccc2C(=O)N1CCCc1nc2ccccc2c(=O)n1-c1cccnc1	-	-	-	-	-	-
Cc1ccnc(NC(=O)CCCOc2cc(=O)n(C)c3ccccc23)c1	-	-	88.8	-3.3	-	-
CN1C(=S)SC(/[N+]([O-])=C\c2ccco2)C1(C)C (centres undefined)	-	-	-	-5.78	-	.
Cc1cc(C)cc(OCC(=O)NCC2CCCO2)c1 (centres undefined)	.	-	.	-4.8	-	.
c1ccc(-c2noc(-c3ccc4c(c3)OCO4)n2)nc1	41	-	41	-8.3	-	.
CNC(=O)c1cc2c(=O)n3cccc(C)c3nc2n1C	-	-	-	-	-	.
CSCCOC(=O)c1[nH]c2c(c1C)C(=O)CC(c1ccco1)C2 (centres undefined)	-	-	85	-	-	.
Cc1ccc(CCN2CC(C(=O)NCCCN3CCCCCC3)CC2=O)cc1 (centres undefined)	-	-	-	-	-	.
Cc1nc2sccn2c1-c1nc(C2CC2)c(C(=O)c2ccc3c(c2)NC(=O)CO3)s1	-	-	-	-	-	.
Cn1c(=O)c(=O)n(C)c2cc(S(=O)(=O)Nc3ccc4c(c3)OCCO4)ccc21	-	-	-	-5.7	-	-
SMILES	HEK293 NFkB inh	M1 agonist	Jurkat tox 60K	D1 allo mod	M1 antag	mHtt clearance
CCCS(=O)(=O)c1c(S(=O)(=O)CCC)c2ccccn2c1C(=O)OC	.	.	.	-	.	-
CC(=O)c1c(C)nn(C(=O)N2CCOCC2)c1C	-	-	-	-	-	.
CCn1cc(C(=O)O)c(=O)c2cc(F)c(N3CCN(C(=O)Nc4ccccc4)CC3)cc21	-	-	-	-2.18	-	-
CCOC(=O)N1CCN(C(c2cccc(OC)c2)c2sc3nc(C)nn3c2O)CC1 (centres undefined)	-	-	-	-6.79	-	.
Cc1cc(C)nc(-n2nc(C)c3c(=O)[nH]c(C(F)(F)F)nc32)n1	-	-	.	-	-	.
COc1cccc(C(=O)Nc2nnc(C(C)C)s2)c1	-	-	.	-3.3	-	-

Compound activity (PubChem)
